# Data taken from ChEMBL document CHEMBL1138245, “Discovery of N1-(6-chloroimidazo[2,1-b][1,3]thiazole-5-sulfonyl)tryptamine as a potent, selective, and orally active 5-HT(6) receptor agonist” (J Med Chem, 2007).
# Tests used:
# [1] = Drug level in Sprague-Dawley rat brain at 100 mg/kg, po after 4 hrs; assay type: ADME, organism-based; parameters: dose 100 mg/kg, route oral; details: read-out: Drug uptake
# In short: (§1)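 Rats given a single 3 mg/kg ip or 100 mg/kg oral dose; plasma and brain concentrations measured over time to assess brain/plasma ratio.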
# [2] = Half life in dog at 1 mg/kg, iv; assay type: ADME, organism-based, Canis lupus familiaris; parameters: dose 1 mg/kg, route intravenous; details: in vivo
# [3] = Ratio of drug level in brain to plasma in Sprague-Dawley rat at 3 mg/kg, ip after 1 hr; assay type: ADME, organism-based; parameters: dose 3 mg/kg, route intraperitoneal; details: read-out: BPR
# In short: (§2)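 Rats given a single dose, 3 mg/kg ip or 100 mg/kg oral; drug concentrations measured in plasma and brain at timed points after dosing; brain/plasma concentration ratio calculated.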
# [4] = Ratio of drug level in brain to plasma in Sprague-Dawley rat at 100 mg/kg, po after 4 hrs; assay type: ADME, organism-based; parameters: dose 100 mg/kg, route oral; details: read-out: BPR; in short: as §2
# [5] = Drug level in Sprague-Dawley rat brain at 3 mg/kg, ip after 0.25 hr; assay type: ADME, organism-based; parameters: dose 3 mg/kg, route intraperitoneal; details: read-out: Drug uptake; in short: as §1
# [6] = target: 5-hydroxytryptamine receptor 2A (Homo sapiens) (UniProt P28223); assay: Displacement of [125I]DOI from human 5HT2A receptor expressed in CHO cells at 1 uM; assay type: cell-based
# [7] = Half life in rat at 10 mg/kg, po; assay type: ADME, organism-based; parameters: dose 10 mg/kg, route oral; details: in vivo
# [8] = Drug level in Sprague-Dawley rat plasma at 100 mg/kg, po after 0.25 hr; assay type: ADME, organism-based; parameters: dose 100 mg/kg, route oral; in short: as §1
# [9] = Drug level in Sprague-Dawley rat plasma at 3 mg/kg, ip after 2 hrs; assay type: ADME, organism-based; parameters: dose 3 mg/kg, route intraperitoneal; in short: as §1
# [10] = Tmax in rat at 10 mg/kg, po; assay type: ADME, organism-based; parameters: dose 10 mg/kg, route oral; details: in vivo
# [11] = Ratio of drug level in brain to plasma in rat at 3 mg/kg, ip or 100 mg/kg, po; assay type: ADME, organism-based; details: read-out: BPR; in short: as §2
# [12] = Metabolic stability in human liver microsomes; assay type: ADME, Microsome
# [13] = target: 5-hydroxytryptamine receptor 5A (Homo sapiens) (UniProt P47898); assay: Inhibition of human 5HT5 receptor expressed in CHO cells at 100 nM; assay type: cell-based
# [14] = Half life in rat at 1 mg/kg, iv; assay type: ADME, organism-based; parameters: dose 1 mg/kg, route intravenous; details: in vivo
# [15] = Drug level in Sprague-Dawley rat brain at 3 mg/kg, ip after 4 hrs; assay type: ADME, organism-based; parameters: dose 3 mg/kg, route intraperitoneal; details: read-out: Drug uptake; in short: as §1
# [16] = Drug level in Sprague-Dawley rat brain at 3 mg/kg, ip after 1 hr; assay type: ADME, organism-based; parameters: dose 3 mg/kg, route intraperitoneal; details: read-out: Drug uptake; in short: as §1
# [17] = target: 5-hydroxytryptamine receptor 1B (Homo sapiens) (UniProt P28222); assay: Displacement of [3H]5-HT from human 5HT1B receptor expressed in CHO cells at 1 uM; assay type: cell-based
# [18] = target: Beta-2 adrenergic receptor (Homo sapiens) (UniProt P07550); assay: Displacement of radio ligand from beta-2 adrenergic receptor at 100 nM
# [19] = Half life in dog at 5 mg/kg, po; assay type: ADME, organism-based, Canis lupus familiaris; parameters: dose 5 mg/kg, route oral; details: in vivo
# [20] = target: 5-hydroxytryptamine receptor 2B (Homo sapiens, UniProt P41595); assay: Inhibition of human 5HT2B receptor expressed in CHO cells; assay type: cell-based
# [21] = AUC in dog at 5 mg/kg, po; assay type: ADME, organism-based, Canis lupus familiaris; parameters: dose 5 mg/kg, route oral; details: plasma
# [22] = Permeability in parallel artificial membrane; assay type: ADME; details: PAMPA; read-out: permeability
# In short: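 Parallel artificial membrane permeability assay (PAMPA); permeability reported in cm/s; triplicate determinations, standard error <20%.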
# [23] = Ratio of drug level in brain to plasma in Sprague-Dawley rat at 100 mg/kg, po after 0.5 hr; assay type: ADME, organism-based; parameters: dose 100 mg/kg, route oral; details: read-out: BPR; in short: as §2
# [24] = Drug level in Sprague-Dawley rat plasma at 3 mg/kg, ip after 1 hr; assay type: ADME, organism-based; parameters: dose 3 mg/kg, route intraperitoneal; in short: as §1
# [25] = Metabolic stability in dog liver microsomes; assay type: ADME, Canis lupus familiaris, Microsome
# [26] = Drug level in Sprague-Dawley rat plasma at 100 mg/kg, po after 1 hr; assay type: ADME, organism-based; parameters: dose 100 mg/kg, route oral; in short: as §1
# [27] = target: 5-hydroxytryptamine receptor 1D (Homo sapiens) (UniProt P28221); assay: Displacement of [3H]5HT from human 5HT1D receptor expressed in CHO cells at 1 uM; assay type: cell-based
# [28] = Clearance in rat at 1 mg/kg, iv; assay type: ADME, organism-based; parameters: dose 1 mg/kg, route intravenous; details: in vivo
# [29] = Volume of distribution in rat at 1 mg/kg, iv; assay type: ADME, organism-based; parameters: dose 1 mg/kg, route intravenous; details: in vivo, read-out: Vdss
# Beta-2 adrenergic receptor (Homo sapiens), sequence (P07550 whole entry, looked up): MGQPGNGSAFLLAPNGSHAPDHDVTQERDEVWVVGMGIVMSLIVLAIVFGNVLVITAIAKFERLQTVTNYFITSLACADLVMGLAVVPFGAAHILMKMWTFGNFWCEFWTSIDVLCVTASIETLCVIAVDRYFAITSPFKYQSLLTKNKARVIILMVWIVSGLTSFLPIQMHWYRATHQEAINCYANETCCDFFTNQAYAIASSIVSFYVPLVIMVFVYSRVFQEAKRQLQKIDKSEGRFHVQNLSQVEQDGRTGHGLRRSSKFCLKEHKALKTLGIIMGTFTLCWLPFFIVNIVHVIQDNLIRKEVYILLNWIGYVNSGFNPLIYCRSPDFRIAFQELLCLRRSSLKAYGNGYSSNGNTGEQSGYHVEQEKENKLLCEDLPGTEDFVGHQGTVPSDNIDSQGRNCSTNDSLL
# 5-hydroxytryptamine receptor 2B, sequence (P41595 whole entry): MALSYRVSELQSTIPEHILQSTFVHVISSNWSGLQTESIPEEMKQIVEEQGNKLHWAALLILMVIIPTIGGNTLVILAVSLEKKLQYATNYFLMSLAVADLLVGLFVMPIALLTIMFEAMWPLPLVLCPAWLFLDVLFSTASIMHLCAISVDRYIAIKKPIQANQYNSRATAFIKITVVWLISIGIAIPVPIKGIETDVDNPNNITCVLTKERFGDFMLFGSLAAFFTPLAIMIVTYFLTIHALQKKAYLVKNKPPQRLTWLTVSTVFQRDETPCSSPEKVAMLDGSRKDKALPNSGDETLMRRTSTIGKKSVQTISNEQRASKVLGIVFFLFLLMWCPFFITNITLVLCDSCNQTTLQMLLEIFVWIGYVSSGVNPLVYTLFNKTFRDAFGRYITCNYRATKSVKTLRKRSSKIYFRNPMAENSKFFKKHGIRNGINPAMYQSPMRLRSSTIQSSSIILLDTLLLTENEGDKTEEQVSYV
# 5-hydroxytryptamine receptor 1D (Homo sapiens), sequence (P28221 whole entry): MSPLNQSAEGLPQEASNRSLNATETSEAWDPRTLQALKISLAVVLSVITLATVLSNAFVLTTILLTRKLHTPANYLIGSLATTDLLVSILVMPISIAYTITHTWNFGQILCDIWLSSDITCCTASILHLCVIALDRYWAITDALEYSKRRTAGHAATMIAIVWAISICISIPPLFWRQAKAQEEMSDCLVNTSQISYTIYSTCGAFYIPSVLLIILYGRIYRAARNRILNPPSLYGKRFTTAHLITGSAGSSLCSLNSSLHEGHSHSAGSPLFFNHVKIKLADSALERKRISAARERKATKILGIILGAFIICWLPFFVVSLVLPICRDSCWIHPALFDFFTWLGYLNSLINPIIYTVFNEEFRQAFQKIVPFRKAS
# 5-hydroxytryptamine receptor 5A (Homo sapiens), sequence (P47898 whole entry): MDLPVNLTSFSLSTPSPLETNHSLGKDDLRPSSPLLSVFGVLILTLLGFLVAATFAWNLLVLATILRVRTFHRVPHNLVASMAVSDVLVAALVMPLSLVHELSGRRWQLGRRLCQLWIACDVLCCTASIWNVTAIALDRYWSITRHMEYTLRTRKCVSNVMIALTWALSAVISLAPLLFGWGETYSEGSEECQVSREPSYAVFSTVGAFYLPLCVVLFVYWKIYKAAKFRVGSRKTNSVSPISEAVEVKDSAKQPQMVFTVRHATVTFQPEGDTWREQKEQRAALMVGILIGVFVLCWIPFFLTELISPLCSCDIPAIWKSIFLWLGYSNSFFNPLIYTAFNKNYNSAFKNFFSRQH
# 5-hydroxytryptamine receptor 1B (Homo sapiens), sequence (P28222 whole entry): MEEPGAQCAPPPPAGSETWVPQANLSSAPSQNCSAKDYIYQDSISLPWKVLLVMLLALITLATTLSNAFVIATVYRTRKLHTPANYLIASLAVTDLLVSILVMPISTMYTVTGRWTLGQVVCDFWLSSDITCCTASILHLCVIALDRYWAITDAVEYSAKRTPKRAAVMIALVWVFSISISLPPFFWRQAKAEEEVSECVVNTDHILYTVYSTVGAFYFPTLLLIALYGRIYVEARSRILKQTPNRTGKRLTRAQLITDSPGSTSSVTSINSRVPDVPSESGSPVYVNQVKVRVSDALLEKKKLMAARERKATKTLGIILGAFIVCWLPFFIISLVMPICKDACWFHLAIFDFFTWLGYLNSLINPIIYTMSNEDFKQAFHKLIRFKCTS
# 5-hydroxytryptamine receptor 2A (Homo sapiens), sequence (P28223 whole entry): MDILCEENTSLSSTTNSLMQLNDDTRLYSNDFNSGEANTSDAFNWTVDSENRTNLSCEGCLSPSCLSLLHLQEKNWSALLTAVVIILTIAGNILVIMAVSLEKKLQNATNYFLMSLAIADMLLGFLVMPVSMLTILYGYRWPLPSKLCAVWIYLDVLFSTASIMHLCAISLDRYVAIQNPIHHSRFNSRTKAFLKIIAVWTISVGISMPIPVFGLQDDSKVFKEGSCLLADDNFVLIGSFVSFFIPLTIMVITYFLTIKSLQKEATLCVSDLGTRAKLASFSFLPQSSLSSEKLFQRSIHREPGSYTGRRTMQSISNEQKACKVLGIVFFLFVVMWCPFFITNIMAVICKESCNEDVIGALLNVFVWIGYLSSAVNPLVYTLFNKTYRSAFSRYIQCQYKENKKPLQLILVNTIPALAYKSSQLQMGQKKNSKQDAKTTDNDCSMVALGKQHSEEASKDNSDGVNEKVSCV
compound,measurement,setting,value
NCCc1cn(S(=O)(=O)c2c(Cl)nc3sccn23)c2ccccc12,concentration at 4 h,[1],98 ng/mL
same,half-life,[2],2.9 h
same,Kp at 1 h,[3],0.68
same,Kp at 4 h,[4],0.26
same,concentration at 0.25 h,[5],8.4 ng/mL
same,Activity,[6],25%
same,half-life,[7],3.1 h
same,concentration at 0.25 h,[8],120 ng/mL
same,concentration at 2 h,[9],3.2 ng/mL
same,Tmax,[10],1.7 h
same,Kp,[11],0.1
same,half-life,[12],> 1 h
same,inhibition,[13],< 50%
same,half-life,[14],5.4 h
same,concentration at 4 h,[15],6 ng/mL
same,concentration at 1 h,[16],14.2 ng/mL
same,Activity,[17],36%
same,Activity,[18],< 50%
same,half-life,[19],6.6 h
same,Ki,[20],458 nM
same,AUC,[21],1430 ng·h/mL
same,Papp,[22],13.6 ×10⁻⁶ cm/s
same,Kp at 0.5 h,[23],0.55
same,concentration at 1 h,[24],21 ng/mL
same,half-life,[25],0.433 h
same,concentration at 1 h,[26],312 ng/mL
same,Activity,[27],21%
same,clearance,[28],123 mL/min/kg
same,Vd,[29],24 L/kg
